The values that follow come from ChEMBL document CHEMBL1130878 (Bioorg Med Chem Lett, 1998).

The species entered for one assay is Oryctolagus cuniculus. The experiment in a line: Compound was evaluated for the functional assay performed by obtaining sarafotoxin 6c concentration-response curves [pA2(ETB)] in isolated rabbit jugularis vein.
A further assay is filed under the species Rattus norvegicus. The experiment in a line: Compound was evaluated for the functional assay performed by obtaining ET-1 concentration-response curves [pA2(ETA)] in isolated rat aortic rings. Conditions: Aorta, read-out: pA2 (converted). The gist of the method: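 Functional ETA assay: ET-1 concentration-response curves in isolated rat aortic rings with the endothelium removed. Antagonism is expressed as pA2.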

Assay [1] concerns the target T1, Endothelin receptor type B (Sus scrofa, UniProt P35463).
T1 sequence (P35463 whole entry): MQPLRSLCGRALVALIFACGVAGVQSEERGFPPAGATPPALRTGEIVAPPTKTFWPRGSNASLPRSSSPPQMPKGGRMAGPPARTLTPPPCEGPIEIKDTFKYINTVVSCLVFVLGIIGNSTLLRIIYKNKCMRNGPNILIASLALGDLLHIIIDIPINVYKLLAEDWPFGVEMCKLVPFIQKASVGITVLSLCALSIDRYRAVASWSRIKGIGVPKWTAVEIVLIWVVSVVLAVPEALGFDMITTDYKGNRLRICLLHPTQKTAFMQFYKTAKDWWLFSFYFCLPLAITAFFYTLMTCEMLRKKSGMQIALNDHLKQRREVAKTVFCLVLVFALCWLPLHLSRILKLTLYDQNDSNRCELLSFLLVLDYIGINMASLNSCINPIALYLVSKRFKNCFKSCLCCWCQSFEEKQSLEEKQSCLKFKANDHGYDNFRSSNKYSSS
The experiment in a line: In vitro ability to inhibit specific [125I]ET1 binding to porcine kidney (inner medulla) membranes Endothelin B receptor.

In a further assay the target is T2, Endothelin-1 receptor (Rattus norvegicus, UniProt P26684).
T2 sequence (P26684 whole entry): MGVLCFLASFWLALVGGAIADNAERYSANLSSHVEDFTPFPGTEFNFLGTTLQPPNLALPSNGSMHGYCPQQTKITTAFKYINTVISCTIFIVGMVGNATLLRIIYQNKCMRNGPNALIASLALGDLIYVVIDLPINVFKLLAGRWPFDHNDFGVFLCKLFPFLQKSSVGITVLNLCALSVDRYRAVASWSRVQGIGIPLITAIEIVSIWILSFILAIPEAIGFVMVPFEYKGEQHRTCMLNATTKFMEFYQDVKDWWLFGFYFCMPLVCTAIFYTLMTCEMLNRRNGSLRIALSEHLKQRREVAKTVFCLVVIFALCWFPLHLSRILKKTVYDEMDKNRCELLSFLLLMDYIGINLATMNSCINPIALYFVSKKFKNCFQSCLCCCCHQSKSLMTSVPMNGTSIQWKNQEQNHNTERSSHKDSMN
The experiment in a line: In vitro ability to inhibit specific [125I]ET1 binding to rat aorta membranes Endothelin A receptor. Format: tissue-based.

Regarding `CCCCN(CCCC)C(=O)CN1C[C@H](c2ccc3c(c2)OCO3)[C@@H](C(=O)O)[C@@H]1c1ccc(OC)cc1`, the Kb was 794 nM in the assay listed under Oryctolagus cuniculus and 2.51 nM in the assay listed under Rattus norvegicus.

Usually IC50 stands for the point on the concentration scale where inhibition reaches its midpoint. A lower IC50 goes with greater potency in that assay. As for `COc1ccc(C(=O)/C(Cc2cc(OC)c(OC)c(OC)c2)=C(\C(=O)O)c2ccc3c(c2)OCO3)cc1` [PD-156707 SODIUM], the IC50 in assay [1] amounted to 340 nM; at Endothelin-1 receptor, 1.3 nM. Also, the results for the Kb in the assay filed under Oryctolagus cuniculus and in the assay filed under Rattus norvegicus were above 3160 nM and 25.1 nM, respectively.
